Three compounds from ChEMBL document CHEMBL1155280, “New arylthioindoles and related bioisosteres at the sulfur bridging group. 4. Synthesis, tubulin polymerization, cell growth inhibition, and molecular modeling studies” (J Med Chem, 2009) can be followed below.

One may read the IC50 as the concentration at which inhibition is half-maximal. A high value points to weaker potency.

A short description of data set [1]: Inhibition of tubulin polymerization after 20 mins by spectrophotometry. The method in brief:
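Tubulin 10 μM in 0.8 M monosodium glutamate, pH 6.6, preincubated 15 min at 30 °C with varying drug, chilled on ice. GTP added to 0.4 mM, turbidity at 350 nm followed 20 min at 30 °C. Extent of assembly measured; IC50 ± SD.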

The subject of data set [2] is MCF7. Kind of data set: Growth inhibition of human MCF7 cells after 48 hrs by sulforhodamine B assay. In kind it is functional, cell-based. The settings on record: MCF7, 48 h.
The species named for the next data set is Bos taurus. Kind of data set: Inhibition of [3H]colchicine binding to bovine tubulin at 5 uM after 10 mins by DEAE-cellulose filter method.
Data set [3] has as its system HeLa. Kind of data set: Antiproliferative activity against human HeLa cells assessed as cell proliferation at 0.5 uM after 24 hrs by MTT assay relative to control. The data set is classed as functional. The settings on record: read-out: Activity. An outline of the steps: (§1)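 HeLa and HCT116/chr3 cells grown at 37 °C, 5% CO2 in D-MEM with 10% fetal calf serum (HCT116/chr3 medium plus 500 μg/mL G418). Seeded 1 × 10^3 cells/well, treated 24 h later for 24 h from 10 mM DMSO stock; 1% DMSO solvent control. Quadruplicate, repeated three times; given as % of control ± SD.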

In data set [4] the test system is HeLa. Kind of data set: Antiproliferative activity against human HeLa cells assessed as cell proliferation at 1 uM after 24 hrs by MTT assay relative to control. In kind it is functional. The settings on record: read-out: Activity. An outline of the steps:
as §1
(In general: Tetrazolium dyes change colour on reduction, which living cells bring about.)

Data set [5] deals with HCT-116. Kind of data set: Antiproliferative activity against human HCT116 cells expressing mismatch repair gene MLH1 complemented with chromosome 3 assessed as cell proliferation at 0.5 uM after 24 hrs by MTT assay relative to control. In kind it is functional. The settings on record: HCT-116, 24 h, read-out: Activity. The method in brief: as §1
The subject of data set [6] is HCT-116. Kind of data set: Antiproliferative activity against human HCT116 cells expressing mismatch repair gene MLH1 complemented with chromosome 3 assessed as cell proliferation at 1 uM after 24 hrs by MTT assay relative to control. The settings on record: HCT-116, 24 h, read-out: Activity. The data set is classed as functional. The method in brief:
as §1

The test system of data set [7] is HEK293. Kind of data set: Cytotoxicity against HEK293 cells after 48 hrs by MTT assay. In kind it is cell-based, Homo sapiens. The settings on record: for Activity: human, hek293, 48 h. An outline of the steps: (§2)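 MTT assay. Seeded 10^5 cells/well, compound added after 24 h at 10, 30, 50, 100, 150, 200 nM for 24 or 48 h. MTT 1 mg/mL, 2 h at 37 °C in dark, formazan dissolved in DMSO, read at 550 nm. Triplicate; 0.5% DMSO control.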

Data set [8] relates to M14. Kind of data set: Cytotoxicity against human M14 cells after 48 hrs by MTT assay. In kind it is functional, cell-based. The settings on record: for IC50: M14, 48 h. The method in brief:
as §2

In data set [9] the test system is U-937. Kind of data set: Cytotoxicity against human U937 cells after 48 hrs by MTT assay. Conditions: for IC50: U-937, 48 h. In kind it is functional, cell-based. The method in brief:
as §2

The nature of data set [10]: Growth inhibition of mouse J774.1 cells at 300 nM after 48 hrs by MTT assay relative to control. In kind it is cell-based. Conditions: read-out: GI.
The nature of data set [11]: Growth inhibition of HSMC. In kind it is cell-based. The settings on record: Homo sapiens. The method in brief: (§3)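 Human aortic smooth muscle, PtK2 kidney epithelial, rat A10 aortic smooth muscle and HUVEC lines grown as the supplier recommends, under 5% CO2.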
For a further data set, the species on record is Homo sapiens. Kind of data set: Selectivity index, ratio of IC50 for HSMC to IC50 for human MCF7. An outline of the steps: (§4)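 Selectivity index: IC50 in the named nontransformed line divided by IC50 in MCF-7 cells.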
The nature of data set [12]: Growth inhibition of Potorous tridactylus PtK2 cells. In kind it is cell-based. The method in brief: as §3
The subject of data set [13] is MCF7. Kind of data set: Selectivity index, ratio of IC50 for Potorous tridactylus PtK2 cells to IC50 for human MCF7 cells. The data set is classed as functional. An outline of the steps:
as §4

The next data set relates to A10. Kind of data set: Growth inhibition of rat A10 cells. In kind it is cell-based. The method in brief:
as §3

The test system of data set [14] is MCF7. Kind of data set: Selectivity index, ratio of IC50 for rat A10 cells to IC50 for human MCF7 cells. The data set is classed as functional. The method in brief: as §4
The subject of the next data set is HUVEC. Kind of data set: Growth inhibition of HUVEC. In kind it is cell-based. Conditions: Homo sapiens. The method in brief: as §3
Data set [15] deals with MCF7. Kind of data set: Selectivity index, ratio of IC50 for HUVEC to IC50 for human MCF7 cells. An outline of the steps:
as §4

In data set [16] the test system is HEK293. Kind of data set: Cytotoxicity against HEK293 cells at 10 to 200 nM by MTT assay. The data set is classed as cell-based. The settings on record: human, hek293, 0.2 µM; TDE = time-dependent effect. An outline of the steps:
as §2

Data set [17] deals with M14. Kind of data set: Cytotoxicity against human M14 cells at 10 to 200 nM by MTT assay. In kind it is functional, cell-based. Conditions: TDE = time-dependent effect. The method in brief:
as §2

The test system of data set [18] is U-937. Kind of data set: Cytotoxicity against human U937 cells at 10 to 200 nM by MTT assay. In kind it is functional, cell-based. The settings on record: TDE = time-dependent effect. The method in brief: as §2
Data set [19] concerns HEK293. Kind of data set: Cytotoxicity against HEK293 cells assessed as effect on cell morphology at 300 nM after 48 hrs by time-lapse microscopy. Conditions: human, hek293, 48 h, 0.3 µM. The data set is classed as cell-based. The method in brief:
(§5)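 Morphology of HEK and M14 cells followed by time-lapse microscopy in 96-well plates at 37 °C, 5% CO2, with images captured every hour over 48 h.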

For data set [20], the system named is M14. Kind of data set: Cytotoxicity against human M14 cells assessed as effect on cell morphology at 300 nM after 48 hrs by time-lapse microscopy. The data set is classed as functional, cell-based. An outline of the steps: as §5
The test system of data set [21] is Saccharomyces cerevisiae. Kind of data set: Toxicity in Saccharomyces cerevisiae assessed as growth inhibition at first dilution at 20 uM after 3 days. In kind it is organism-based. Conditions: in vivo, 72 h. The method in brief:
(§6)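 S. cerevisiae BY4741 grown at 28 °C in minimal SD medium with 2% glucose. Exponential culture (5 × 10^6 cells/mL) exposed 18 h at 28 °C to compound at 20 μM, washed, resuspended in SD, serially diluted 10-fold, incubated overnight. Spotted onto YPD plates; growth scored by dilution reached after 3 days at 28 °C.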

For data set [22], the system named is Saccharomyces cerevisiae. Kind of data set: Toxicity in Saccharomyces cerevisiae assessed as growth inhibition at second dilution at 20 uM after 3 days. Conditions: in vivo, 72 h. In kind it is organism-based. The method in brief: as §6

Activity calls are given as the source filed them. The calls are words filed in the database; no cut-off is given here.

With `COc1cc(Sc2c[nH]c3ccc(Br)cc23)cc(OC)c1OC`, the IC50 in data set [1] is 1600 nM; in the data set on MCF7 [2], 43 nM; with M14 [8], 194 nM; in the data set with U-937 [9] it was 100 nM; in data set [11], 300 nM; in [12], 230 nM. Besides, the half-maximal inhibitory concentration (IC50) with A10 came to 210 nM; in the data set with HUVEC it was 400 nM. For the same compound, the inhibition in the data set filed under Bos taurus is 65%. The growth at 0.5 µM in the data set on HeLa [3] was found to be 47%; in the data set with HCT-116 [5] it was 60%. In addition, the results for the growth at 1 µM in the data set on HeLa [4] and in the data set on HCT-116 [6] were 56% and 60%, respectively. Besides, the Activity result in the data set on HEK293 [7] is “Dose-dependent effect”; with M14 [8] it was “Dose-dependent effect”; in the data set with U-937 [9] it was “Dose-dependent effect”; with HEK293 [16], “tde”; in the data set with M14 [17], “tde”; in the data set on U-937 [18], “tde”. In addition, the Activity result in the data set with HEK293 [19] is given as “Toxic”; in the data set on Saccharomyces cerevisiae [21] it was “Toxic”; with Saccharomyces cerevisiae [22], “Non-toxic”. The inhibition at 48 h, 0.3 µM in data set [10] is 20%. The Ratio IC50 was 7 in the data set filed under Homo sapiens, 5.3 in the data set on MCF7 [13], 4.9 in the data set on MCF7 [14] and 9.3 in the data set on MCF7 [15]. Also, the result in the data set on M14 [20] was Active.
In the case of `COC(=O)c1[nH]c2ccc(OC)cc2c1Cc1cc(OC)c(OC)c(OC)c1`, the concentration for half-maximal inhibition (IC50) in data set [1] turned out to be 1400 nM; in the data set with MCF7 [2], 33 nM; in the data set with HEK293 [7] (Homo sapiens, HEK293, 48 h) it was 181 nM; with M14 [8], 137 nM; in the data set with U-937 [9], 189 nM; in data set [11] it was 70 nM. For the same compound, the IC50 in data set [12] is 190 nM; with A10 it was 130 nM; in the data set with HUVEC, 170 nM. Further, in the data set listed under Bos taurus, the inhibition was 59%. Moreover, the growth at 0.5 µM was 52% with HeLa [3] and 69% in the data set with HCT-116 [5]. Besides, the growth at 1 µM was 51% with HeLa [4] and 69% in the data set on HCT-116 [6]. Moreover, the Activity entry was “Dose-dependent effect” in the data set with HEK293 [7]; “Dose-dependent effect” in the data set on M14 [8]; “Dose-dependent effect” in the data set on U-937 [9]; “tde” with HEK293 [16]; “tde” in the data set with M14 [17]; “tde” with U-937 [18]. For the same compound, in the data set on HEK293 [19], the Activity entry is recorded as “Toxic”. Further, in data set [10], the inhibition at 48 h, 0.3 µM is 20%. For the same compound, the Ratio IC50 was 2.1 in the data set listed under Homo sapiens, 5.8 with MCF7 [13], 3.9 in the data set on MCF7 [14] and 5.2 in the data set on MCF7 [15]. Further, the outcome in the data set on M14 [20] was Active.
As to `COc1cc(Cn2cccc2C(=O)O)cc(OC)c1OC`, the 50% inhibitory concentration (IC50) is above 40000 nM in data set [1] and above 2500 nM in the data set with MCF7 [2]. Further, the results for the Activity entry in the data set with Saccharomyces cerevisiae [21] and with Saccharomyces cerevisiae [22] were “Toxic” and “Non-toxic”, respectively.
